Results reported in ChEMBL document CHEMBL3351725, “Design, synthesis and biological evaluation of (E)-3-(3,4-dihydroxyphenyl)acrylylpiperazine derivatives as a new class of tubulin polymerization inhibitors” (Bioorg Med Chem, 2014).
Converted amounts (≈) assume the structure as drawn.

Legend:
[1] = tested on: MCF7; experiment: Antiproliferative activity against human MCF7 cells after 48 hrs by MTT assay; assay type: functional, cell-based; conditions: MCF7, 48 h
How it was run: (§1)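 Cells diluted to 2 × 10⁴ cells/mL in complete medium, seeded in 96-well plates and incubated 24 h at 37 °C, 5% CO₂ before compound addition at preset concentrations; colchicine and CA-4 as positive references. After 48 h exposure, MTT added; 4 h later 10% SDS-5% isobutyl alcohol-0.01 M HCl extraction solution added, overnight at 37 °C, absorbance read at 570 nm.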

[2] = tested on: A549; experiment: Antiproliferative activity against human A549 cells after 48 hrs by MTT assay; assay type: functional, cell-based; conditions: A549, 48 h; how it was run: as §1
[3] = Antiproliferative activity against mouse B16F10 cells after 48 hrs by MTT assay; assay type: functional, cell-based; conditions: B16-F10, 48 h; how it was run: as §1
[4] = target: Tubulin (Bos taurus, UniProt Q6B856+Q862L2+Q862F3); experiment: Inhibition of bovine brain tubulin polymerization after 20 mins by turbidimetric method
[5] = tested on: MCF7; experiment: Cell cycle arrest in human MCF7 cells assessed as accumulation at G0/G1 phase at 2 ug/ml after 24 hrs by flow cytometry (reference value: 62.34 %); assay type: functional
[6] = tested on: MCF7; experiment: Cell cycle arrest in human MCF7 cells assessed as accumulation at G0/G1 phase at 1 ug/ml after 24 hrs by flow cytometry (reference value: 62.34 %); assay type: functional
[7] = tested on: MCF7; experiment: Cell cycle arrest in human MCF7 cells assessed as accumulation at S phase at 1 ug/ml after 24 hrs by flow cytometry (reference value: 13.05 %); assay type: functional
[8] = tested on: MCF7; experiment: Cell cycle arrest in human MCF7 cells assessed as accumulation at G2/M phase at 1 ug/ml after 24 hrs by flow cytometry (reference value: 24.61 %); assay type: functional
[9] = tested on: MCF7; experiment: Cell cycle arrest in human MCF7 cells assessed as accumulation at S phase at 2 ug/ml after 24 hrs by flow cytometry (reference value: 13.05 %); assay type: functional
[10] = tested on: MCF7; experiment: Cell cycle arrest in human MCF7 cells after 24 hrs by flow cytometry; assay type: functional, cell-based
[11] = tested on: MCF7; experiment: Cell cycle arrest in human MCF7 cells assessed as accumulation at G2/M phase at 2 ug/ml after 24 hrs by flow cytometry (reference value: 24.61 %); assay type: functional

Structure (SMILES)	IC50 [1]	IC50 [2]	IC50 [3]	IC50 [4]	Activity [5]	Activity [6]	Activity [7]	Activity [8]	Activity [9]	Activity [10]	Activity [11]
O=C(/C=C/c1ccc(O)c(O)c1)N1CCN(c2ccc([N+](=O)[O-])cc2)CC1	1.14 µg/mL (≈ 3.09 µM)	1.56 µg/mL (≈ 4.22 µM)	1.79 µg/mL (≈ 4.85 µM)	4.86 µM	–	–	–	–	–	–	–
O=C(/C=C/c1ccc(O)c(O)c1)N1CCN(c2cccc(Cl)c2)CC1	1.34 µg/mL (≈ 3.73 µM)	1.29 µg/mL (≈ 3.6 µM)	1.71 µg/mL (≈ 4.77 µM)	5.28 µM	–	–	–	–	–	–	–
O=C(/C=C/c1ccc(O)c(O)c1)N1CCN(c2cccc(C(F)(F)F)c2)CC1	1.24 µg/mL (≈ 3.16 µM)	1.74 µg/mL (≈ 4.43 µM)	2.01 µg/mL (≈ 5.12 µM)	5.89 µM	–	–	–	–	–	–	–
COc1ccccc1N1CCN(C(=O)/C=C/c2ccc(O)c(O)c2)CC1	0.54 µg/mL (≈ 1.52 µM)	0.98 µg/mL (≈ 2.77 µM)	1.23 µg/mL (≈ 3.47 µM)	1.72 µM	–	–	–	–	–	–	–
O=C(/C=C/c1ccc(O)c(O)c1)N1CCN(c2ccccc2Cl)CC1	1.36 µg/mL (≈ 3.79 µM)	1.44 µg/mL (≈ 4.01 µM)	1.82 µg/mL (≈ 5.07 µM)	5.46 µM	–	–	–	–	–	–	–
O=C(/C=C/c1ccc(O)c(O)c1)N1CCN(C(c2ccccc2)c2ccccc2)CC1	0.32 µg/mL (≈ 0.772 µM)	0.54 µg/mL (≈ 1.3 µM)	0.44 µg/mL (≈ 1.06 µM)	0.92 µM	2.63%	18.33%	18.18%	63.39%	13.01%	Dose-dependent effect	84.36%
O=C(/C=C/c1ccc(O)c(O)c1)N1CCN(c2ccc(F)cc2)CC1	1.44 µg/mL (≈ 4.21 µM)	1.25 µg/mL (≈ 3.65 µM)	1.68 µg/mL (≈ 4.91 µM)	7.39 µM	–	–	–	–	–	–	–
O=C(/C=C/c1ccc(O)c(O)c1)N1CCN(c2ccc(Cl)c(Cl)c2)CC1	1.28 µg/mL (≈ 3.25 µM)	1.74 µg/mL (≈ 4.42 µM)	1.66 µg/mL (≈ 4.22 µM)	4.93 µM	–	–	–	–	–	–	–
COc1ccc(/C=C\c2cc(OC)c(OC)c(OC)c2)cc1O [COMBRETASTATIN A4]	0.21 µg/mL (≈ 0.664 µM)	0.46 µg/mL (≈ 1.45 µM)	0.42 µg/mL (≈ 1.33 µM)	–	–	–	–	–	–	–	–
COc1cc2c(c(OC)c1OC)-c1ccc(OC)c(=O)cc1[C@@H](NC(C)=O)CC2 [COLCHICINE]	0.39 µg/mL (≈ 0.976 µM)	0.58 µg/mL (≈ 1.45 µM)	0.48 µg/mL (≈ 1.2 µM)	–	–	4.6%	11.78%	83.62%	–	–	–
O=C(/C=C/c1ccc(O)c(O)c1)N1CCN(c2ccccn2)CC1	1.82 µg/mL (≈ 5.59 µM)	2.32 µg/mL (≈ 7.13 µM)	3.01 µg/mL (≈ 9.25 µM)	11.61 µM	–	–	–	–	–	–	–
COc1cccc(N2CCN(C(=O)/C=C/c3ccc(O)c(O)c3)CC2)c1	0.92 µg/mL (≈ 2.6 µM)	1.27 µg/mL (≈ 3.58 µM)	1.46 µg/mL (≈ 4.12 µM)	3.08 µM	–	–	–	–	–	–	–
CCN1CCN(C(=O)/C=C/c2ccc(O)c(O)c2)CC1	2.06 µg/mL (≈ 7.45 µM)	6.54 µg/mL (≈ 23.7 µM)	6.44 µg/mL (≈ 23.3 µM)	12.78 µM	–	–	–	–	–	–	–
O=C(/C=C/c1ccc(O)c(O)c1)N1CCN(c2ccccc2)CC1	1.03 µg/mL (≈ 3.18 µM)	1.32 µg/mL (≈ 4.07 µM)	1.78 µg/mL (≈ 5.49 µM)	3.14 µM	–	–	–	–	–	–	–
O=C(/C=C/c1ccc(O)c(O)c1)N1CCN(c2cccc(Cl)c2Cl)CC1	1.12 µg/mL (≈ 2.85 µM)	1.68 µg/mL (≈ 4.27 µM)	2.01 µg/mL (≈ 5.11 µM)	4.42 µM	–	–	–	–	–	–	–
O=C(/C=C/c1ccc(O)c(O)c1)N1CCN(C(c2ccccc2)c2ccc(Cl)cc2)CC1 (configuration not stated)	0.48 µg/mL (≈ 1.07 µM)	0.8 µg/mL (≈ 1.78 µM)	0.68 µg/mL (≈ 1.51 µM)	1.56 µM	–	–	–	–	–	–	–
O=C(/C=C/c1ccc(O)c(O)c1)N1CCN(c2ccccc2F)CC1	1.38 µg/mL (≈ 4.03 µM)	1.43 µg/mL (≈ 4.18 µM)	2.43 µg/mL (≈ 7.1 µM)	7.78 µM	–	–	–	–	–	–	–
Cc1ccc(N2CCN(C(=O)/C=C/c3ccc(O)c(O)c3)CC2)c(C)c1	0.78 µg/mL (≈ 2.21 µM)	1.02 µg/mL (≈ 2.89 µM)	1.43 µg/mL (≈ 4.06 µM)	2.98 µM	–	–	–	–	–	–	–
O=C(/C=C/c1ccc(O)c(O)c1)N1CCN(Cc2ccccc2)CC1	1.48 µg/mL (≈ 4.37 µM)	2.98 µg/mL (≈ 8.81 µM)	3.12 µg/mL (≈ 9.22 µM)	9.28 µM	–	–	–	–	–	–	–
O=C(/C=C/c1ccc(O)c(O)c1)N1CCN(C(c2ccc(F)cc2)c2ccc(F)cc2)CC1	0.43 µg/mL (≈ 0.955 µM)	0.73 µg/mL (≈ 1.62 µM)	0.52 µg/mL (≈ 1.15 µM)	1.44 µM	–	–	–	–	–	–	–
COc1ccc(N2CCN(C(=O)/C=C/c3ccc(O)c(O)c3)CC2)cc1	0.52 µg/mL (≈ 1.47 µM)	0.93 µg/mL (≈ 2.62 µM)	1.21 µg/mL (≈ 3.41 µM)	1.86 µM	–	–	–	–	–	–	–
